In ChEMBL document CHEMBL1130400, “Discovery of a novel, selective, and orally bioavailable class of thrombin inhibitors incorporating aminopyridyl moieties at the P1 position” (J Med Chem, 1997):

What was measured:
Coagulation factor X [1] = target: T1, Coagulation factor X (Homo sapiens, UniProt P00742); experiment: (§1) In vitro inhibitory activity against Coagulation factor X
How it was run: (§2)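 Ki from the dependence of initial rate on inhibitor concentration. Proteinase (human FXa, or bovine trypsin) equilibrated with inhibitor, then chromogenic substrate added. p-Nitroaniline release followed as the absorbance increase at 405 nm.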

Serine protease 1 [2] = target: T2, Serine protease 1 (Bos taurus, UniProt P00760); experiment: In vitro inhibitory activity against bovine trypsin; how it was run: as §2
T2 sequence (P00760 whole entry): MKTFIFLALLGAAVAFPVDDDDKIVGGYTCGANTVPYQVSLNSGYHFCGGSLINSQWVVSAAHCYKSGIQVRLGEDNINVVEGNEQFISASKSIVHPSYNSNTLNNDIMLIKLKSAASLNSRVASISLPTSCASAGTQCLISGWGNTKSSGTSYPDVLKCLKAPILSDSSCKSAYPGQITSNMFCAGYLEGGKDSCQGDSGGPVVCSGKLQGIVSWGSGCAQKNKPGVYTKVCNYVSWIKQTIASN

Prothrombin = Prothrombin (Homo sapiens, UniProt P00734); experiment: In vitro inhibitory activity against human thrombin(IIa)
Coagulation factor X [3] = target: T1, Coagulation factor X; experiment: as §1; remark: listed apart in the source
How it was run: (§3)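 Ki values for bovine trypsin and human factor Xa came from the inhibitor-concentration dependence of the initial rate of p-nitroaniline release. Enzyme and inhibitor were equilibrated first, then chromogenic substrate was added, and the rate of absorbance increase at 405 nm was followed.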

[4] = Maximum plasma concentration after p.o. (10 mpk) administration in rats.; type: ADME, organism-based; design: route oral; conditions: rat, po, 10 mg/kg
How it was run: (§4)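 Rats were anesthetized and fitted with catheters in the left jugular vein (dosing) and left carotid artery (sampling). Next day, conscious rats were dosed iv at 2 mpk or orally by gastric lavage at 10 mpk. Blood was drawn before dosing and at increasing times after. Plasma inhibitor levels gave concentration–time curves. F was derived by comparing dose-normalized AUCs from oral and iv dosing.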

[5] = Partition coefficient (logP); type: physicochemical; conditions: octanol/water
[6] = Maximum time of retention in plasma, after peroral (10 mpk) administration in rats.; type: ADME, organism-based; conditions: rat, po, 10 mg/kg; how it was run: as §4
[7] = Oral bioavailability in rat; type: ADME, organism-based; conditions: in vivo; how it was run: as §4
[8] = Half life in rats; type: ADME, organism-based; conditions: rat, in vivo; how it was run: as §4
[9] = Clearance values in rats after iv administration.; type: ADME, organism-based; conditions: rat, in vivo; how it was run: as §4
[10] = pKa was determined; type: physicochemical
Serine protease 1 [11] = target: T2, Serine protease 1; experiment: In vitro iinhibitory activity against bovine trypsin; how it was run: as §3

T1 sequence (P00742 41-179 limits assumed): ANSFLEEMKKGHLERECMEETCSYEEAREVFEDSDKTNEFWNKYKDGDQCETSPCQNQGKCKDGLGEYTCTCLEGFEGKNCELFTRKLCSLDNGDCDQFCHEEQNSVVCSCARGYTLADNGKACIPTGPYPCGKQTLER
T1 sequence (P00742 235-488 limits assumed): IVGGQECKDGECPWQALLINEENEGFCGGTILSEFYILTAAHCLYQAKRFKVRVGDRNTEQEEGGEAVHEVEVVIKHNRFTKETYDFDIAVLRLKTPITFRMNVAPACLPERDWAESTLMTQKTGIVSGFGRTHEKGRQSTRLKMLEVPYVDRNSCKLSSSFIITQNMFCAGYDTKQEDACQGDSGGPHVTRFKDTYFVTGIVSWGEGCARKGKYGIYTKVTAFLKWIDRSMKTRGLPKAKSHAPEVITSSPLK

Ki (Coagulation factor X [1]) | Ki (Serine protease 1 [2]) | Ki (Prothrombin) | SMILES | further results
160 µM | 3 µM | – | Cc1cc(N)nc(C)c1CNC(=O)[C@@H]1CCCN1C(=O)[C@H](N)C(C1CCCCC1)C1CCCCC1 | –
27 µM | 45 µM | 0.56 µM | CC(C)(C)OC(=O)N[C@@H](C(=O)N1CCC[C@H]1C(=O)NCc1csc(N)c1)C(C1CCCCC1)C1CCCCC1 | –
16 µM | 1.5 µM | 0.0022 µM | Cc1cc(N)nc(C)c1CNC(=O)[C@@H]1CCCN1C(=O)[C@H](NC(=O)OC(C)(C)C)C(C1CCCCC1)C1CCCCC1 | –
> 100 µM | 767 µM | 0.36 µM | Nc1nc(CNC(=O)[C@@H]2CCCN2C(=O)[C@@H](Cc2ccc(Cl)c(Cl)c2)NS(=O)(=O)Cc2ccccc2)cs1 | –
94 µM | 5.4 µM | 0.012 µM | Nc1ccc(CNC(=O)[C@@H]2CCCN2C(=O)[C@H](N)C(c2ccccc2)c2ccccc2)cn1 | –
> 100 µM | 277 µM | 0.35 µM | Nc1nc(CNC(=O)[C@@H]2CCCN2C(=O)[C@H](N)C(c2ccccc2)c2ccccc2)cs1 | –
> 200 µM | 1.3 µM | 0.0076 µM | CC(C)(C)OC(=O)N[C@@H](C(=O)N1CCC[C@H]1C(=O)NCc1ccc(N)nc1)C(c1ccccc1)c1ccccc1 | –
> 200 µM | 31 µM | 0.51 µM | O=C(NCc1ccncc1)[C@@H]1CCCN1C(=O)[C@@H](Cc1ccc(Cl)c(Cl)c1)NS(=O)(=O)Cc1ccccc1 | –
7.6 µM | 0.43 µM | 0.003 µM | Nc1ccc(CNC(=O)[C@@H]2CCCN2C(=O)[C@@H](Cc2ccc(Cl)c(Cl)c2)NS(=O)(=O)Cc2ccccc2)cn1 | –
> 100 µM | 144 µM | 0.07 µM | Nc1nc(CNC(=O)[C@@H]2CCCN2C(=O)[C@H](N)C(C2CCCCC2)C2CCCCC2)cs1 | –
240 µM | 8.3 µM | 0.01 µM | Cc1cc(N)nc(C)c1CNC(=O)[C@@H]1CCCN1C(=O)[C@H](N)C(c1ccccc1)c1ccccc1 | –
> 100 µM | > 100 µM | 0.9 µM | CC(C)(C)OC(=O)N[C@@H](C(=O)N1CCC[C@H]1C(=O)NCc1csc(N)n1)C(c1ccccc1)c1ccccc1 | –
– | 56 µM | 0.13 µM | Nc1cc(CNC(=O)[C@@H]2CCCN2C(=O)[C@@H](Cc2ccc(Cl)c(Cl)c2)NS(=O)(=O)Cc2ccccc2)cs1 | Ki (Coagulation factor X [3]): > 100 µM
230 µM | 284 µM | 0.38 µM | O=C(NCc1cccnc1)[C@@H]1CCCN1C(=O)[C@@H](Cc1ccc(Cl)c(Cl)c1)NS(=O)(=O)Cc1ccccc1 | –
160 µM | 2.5 µM | 0.0036 µM | Cc1cc(N)nc(C)c1CNC(=O)[C@@H]1CCCN1C(=O)[C@H](NC(=O)OC(C)(C)C)C(c1ccccc1)c1ccccc1 | Cmax [4]: 610 nM; logP [5]: 1.65; Tmax [6]: 53 min; bioavailability [7]: 40%; half-life [8]: 50 min; clearance [9]: 76 mL/min/kg
> 1000 µM | 11 µM | – | CN[C@H](Cc1ccccc1)C(=O)N1CCC[C@H]1C(=O)NC[C@H]1CC[C@H](N)CC1 | logP [5]: -1.68; bioavailability [7]: 1%; pKa [10]: 10.2
4.4 µM | 0.657 µM | 0.003 µM | CC(C)(C)OC(=O)N[C@@H](C(=O)N1CCC[C@H]1C(=O)NCc1ccc(N)nc1)C(C1CCCCC1)C1CCCCC1 | Cmax [4]: 1430 nM; logP [5]: > 3.35; Tmax [6]: 120 min; bioavailability [7]: 60%; half-life [8]: 35 min; pKa [10]: 6.5; clearance [9]: 27 mL/min/kg
14 µM | 384 µM | 0.11 µM | O=C(NCc1ccccc1)[C@@H]1CCCN1C(=O)[C@@H](Cc1ccc(Cl)c(Cl)c1)NS(=O)(=O)Cc1ccccc1 | –
420 µM | 233 µM | 3.7 µM | CC(C)(C)OC(=O)N[C@H](Cc1ccccc1)C(=O)N1CCC[C@H]1C(=O)NCc1ccc(N)cc1 | –
> 100 µM | – | 0.35 µM | CC(C)(C)OC(=O)N[C@@H](C(=O)N1CCC[C@H]1C(=O)NCc1csc(N)n1)C(C1CCCCC1)C1CCCCC1 | Ki (Serine protease 1 [11]): 52 µM
8.3 µM | 1.2 µM | 0.00082 µM | Nc1ccc(CNC(=O)[C@@H]2CCCN2C(=O)[C@H](N)C(C2CCCCC2)C2CCCCC2)cn1 | Cmax [4]: 530 nM; logP [5]: 2.21; Tmax [6]: 26 min; bioavailability [7]: 76%; half-life [8]: 102 min; pKa [10]: 6.2; clearance [9]: > 200 mL/min/kg
52 µM | 8.9 µM | 0.011 µM | Cc1cc(N)nc(C)c1CNC(=O)[C@@H]1CCCN1C(=O)[C@@H](Cc1ccc(Cl)c(Cl)c1)NS(=O)(=O)Cc1ccccc1 | –
10 µM | 12 µM | – | Nc1ccc(CNC(=O)[C@@H]2CCCN2C(=O)[C@@H](Cc2ccc(Cl)c(Cl)c2)NS(=O)(=O)Cc2ccccc2)cc1 | Cmax [4]: 660 nM; logP [5]: > 3.68; Tmax [6]: 53 min; bioavailability [7]: 35%; half-life [8]: 20 min; pKa [10]: 4.8; clearance [9]: 71 mL/min/kg
